Data published in ChEMBL document CHEMBL1158058, “Cardenolide glycosides from Pergularia tomentosa and their proapoptotic activity in Kaposi's sarcoma cells” (2006).
The source made the active and inactive calls. The calls are words filed in the database; no cut-off is given here.

Experiments:
KS [1] = assay: Cytotoxicity against human KS cells at >1 uM after 24 hrs; assay type: functional, cell-based
KS [2] = assay: Induction of apoptosis in human KS cells assessed as caspase 3 activity at 10 uM by DEVD-AFC fluorimetric assay; assay type: functional, cell-based
Summary of the method: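 KS cells handled as in the treatment protocol (12 h starvation, 1 h 37 °C exposure at 10 µM in DMSO, 24 h further culture in 1% FBS). Lysates incubated with the caspase-3 substrate DEVD-AFC. Fluorescence read as fold over untreated. Three independent experiments in duplicate (n = 6), mean ± SEM.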

KS [3] = assay: Cytotoxicity against human KS cells after 24 hrs by XTT assay; assay type: functional, cell-based
Summary of the method: (§1)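 KS cells (from HIV-1 patients, spontaneously immortalized) seeded at 5 × 10^3 cells/well and left to attach 24 h. Washed in HBSS-10 mM Hepes, serum-starved 12 h, then exposed at 37 °C for 24 h in fresh serum-free medium to a range of concentrations (DMSO vehicle). Washed, then cell number by XTT (OD 490 nm) and Coulter counter. At least three independent experiments in duplicate, mean ± SEM.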

[4] = Induction of apoptosis in human KS cells assessed as DNA fragmentation at 10 uM […] by FACS relative to control; assay type: functional
Summary of the method: (§2)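 KS cells serum-starved 12 h and washed with HBSS-10 mM HEPES. Preincubated 1 h at 37 °C with compound (1 or 10 µM) in DMSO (final <0.1%), washed, then cultured 24 h in 1% FBS medium. Hypodiploid (sub-G1) fraction counted by FACS against control.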

KS [5] = assay: Cytotoxicity against human KS cells after 24 hrs by coulter counter; assay type: functional, cell-based; summary of the method: as §1
[6] = Induction of apoptosis in human KS cells assessed as DNA fragmentation at 1 uM […] by FACS relative to control; assay type: functional; summary of the method: as §2
KS [7] = assay: Effect on human KS cell survival assessed as cell detachment at >1 uM by micrograph analysis; assay type: functional, cell-based

| SMILES | Activity (KS [1]) | Activity (KS [2]) | Activity (KS [3]) | Activity [4] | Activity (KS [5]) | Activity [6] | Activity (KS [7]) |
| --- | --- | --- | --- | --- | --- | --- | --- |
| C[C@]12[C@H](O)C[C@H]3[C@@H](CC[C@H]4C[C@H]5O[C@@H]6O[C@H](CO)C[C@@H](O)[C@]6(O)O[C@@H]5C[C@@]43CO)[C@@]1(O)CC[C@@H]2C1=CC(=O)OC1 [GHALAKINOSIDE] | Active | Active | Dose-dependent effect | 45% | Dose-dependent effect |  |  |
| C[C@@H]1C[C@@H](O[C@@H]2O[C@H](CO)[C@@H](O)[C@H](O)[C@H]2O)[C@]2(O)O[C@@H]3C[C@@]4(C=O)[C@@H](CC[C@@H]5[C@@H]4CC[C@]4(C)[C@@H](C6=CC(=O)OC6)CC[C@]54O)C[C@H]3O[C@@H]2O1 | Active | Active | Dose-dependent effect | 45% | Dose-dependent effect | 35% | Active |
| C[C@@H]1C[C@@H](O)[C@]2(O)O[C@@H]3C[C@@]4(CO)[C@@H](CC[C@@H]5[C@@H]4C[C@@H](O)[C@]4(C)[C@@H](C6=CC(=O)OC6)CC[C@]54O)C[C@H]3O[C@@H]2O1 | Active | Active | Dose-dependent effect | 45% | Dose-dependent effect |  |  |
| C[C@]12CC[C@H]3[C@@H](CC[C@H]4C[C@H]5O[C@@H]6O[C@H](CO)C[C@@H](O)[C@]6(O)O[C@@H]5C[C@@]43CO)[C@@]1(O)CC[C@@H]2C1=CC(=O)OC1 | Active | Active | Dose-dependent effect | 45% | Dose-dependent effect |  |  |
| C[C@@H]1C[C@@H](O)[C@]2(O)O[C@@H]3C[C@@]4(C=O)[C@@H](CC[C@@H]5[C@@H]4CC[C@]4(C)[C@@H](C6=CC(=O)OC6)CC[C@]54O)C[C@H]3O[C@@H]2O1 [CALACTIN] | Active | Active | Dose-dependent effect | 45% | Dose-dependent effect |  |  |
